Where two headings read alike, the source gives them in different places.
Legend:
[1] = test system: S. aureus BstA; type: biochemical, Staphylococcus aureus; conditions: for reduction of enzymatic rate compared to untreated +BstA reaction / reaction rate of +BstA reaction after treatment: 1 mM phenanthroline, 220 nM BstA; for reaction rate of +BstA reaction after treatment: 50 μM BSH, 23°C
[2] = test system: S. aureus BstA; assay: Direct BstA reactions; type: biochemical, Staphylococcus aureus; conditions: for BstA dependence of reaction with BSH: with and without BstA
Method in brief: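 Purified His6-tag-cleaved S. aureus BstA, expressed in E. coli C41 (DE3). Cerulenin and BSH, 500 μM each, reacted with and without 220 nM BstA. Samples diluted 5-fold into 10 mM methanesulfonic acid, concentrated, then run on C18 reverse-phase HPLC at 0.4 mL/min with a 0–70% B gradient over 40 min (A 0.05% TFA-water, B 60% acetonitrile-water). Detection at 220 nm.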

[3] = cited from earlier work
[4] = test system: S. aureus FosB; conditions: read-out: Km of FosB for BSH; cited from earlier work
[5] = target: T1, BstA (Staphylococcus aureus, UniProt A0A0H2XDW9); assay: Saturation kinetics of BstA; type: biochemical; conditions: for kcat: pH 7.0, BSH and mBCl at 37°C with 220 nM BstA, CDNB at 23°C with 2.8 μM BstA
[6] = Direct non-enzymatic reaction with BSH
[7] = target: T1, BstA; assay: Inhibition constants of carboxamido-1,3,4-oxadiazole kinase inhibitors; type: biochemical
[8] = test system: S. aureus MW2; conditions: cited from earlier work
[9] = + 220 nM BstA, 50 μM thiol, 50 μM mBCl, pH 7.0
[10] = − BstA, 50 μM thiol, 50 μM mBCl, pH 7.0

In the case of `c1cnc2c(c1)ccc1ncccc12` [1,7-phenanthroline], the “reduction of enzymatic rate compared to untreated +BstA reaction” value [1] is reported as 27% and the “reaction rate of +BstA reaction after treatment” value ([1]; 50 μM mBCl) is reported as 105 nmol/min/mg.
With `c1cnc2c(c1)ccc1cccnc12` [1,10-phenanthroline] the “reduction of enzymatic rate compared to untreated +BstA reaction” value [1] was > 99% and the “reaction rate of +BstA reaction after treatment” value ([1]; 50 μM mBCl) was 12.5 ± 0.7 nmol/min/mg.
With `CCCCCC(O)/C=C/C=O` (centres unmarked) [4-hydroxynonenal] the “BstA dependence of reaction with BSH” value [2] was “BstA-independent”.
In the case of `N[C@@H](CS)C(=O)N[C@H]1[C@@H](O[C@@H](CC(=O)O)C(=O)O)O[C@H](CO)[C@@H](O)[C@@H]1O` [BSH, bacillithiol], the “thiol pKa” value [3] is listed as 7.46, the “Specific Activity + BstA” value [1, 9] is listed as 152 ± 8 nmol/min/mg and the “Specific Activity − BstA” value [1, 10] is listed as 8.4 ± 0.3 nmol/min/mg. The Km [4] was 4.2 ± 0.7 mM, the “Km of BstA for BSH lower than that of S. aureus FosB” value ([5]; BstA vs FosB) was 260 fold and the kcat [5] was 0.21 ± 0.01 s⁻¹.
With `O=[N+]([O-])c1ccc(Cl)c([N+](=O)[O-])c1` [CDNB, 1-chloro-2,4-dinitrobenzene] the “catalytic efficiency below that of mBCl” value ([5]; CDNB vs mBCl) was 8 fold and the kcat [5] was 0.22 ± 0.02 s⁻¹.
In the case of `CC(C)(COP(=O)(O)OP(=O)(O)OC[C@H]1O[C@@H](n2cnc3c(N)ncnc32)[C@H](O)[C@@H]1OP(=O)(O)O)[C@@H](O)C(=O)NCCC(=O)NCCS` [Coenzyme A, coenzyme A], the “thiol pKa” value [3] is given as 9.6, the “Specific Activity + BstA” value [1, 9] is given as 1.4 ± 0.1 nmol/min/mg and the “Specific Activity − BstA” value [1, 10] is given as 1.2 ± 0.1 nmol/min/mg.
For `N[C@@H](CS)C(=O)O` [Cysteine, cysteine], the “Specific Activity + BstA” value [1, 9] was 8.3 ± 0.5 nmol/min/mg and the “Specific Activity − BstA” value [1, 10] was 6.7 ± 0.3 nmol/min/mg.
With `O=C(O)CN(CCN(CC(=O)O)CC(=O)O)CC(=O)O` [EDTA, ethylenediaminetetraacetic acid] the “effect on BstA activity” value [1] was “abolished activity”.
For `N[C@@H](CCC(=O)N[C@@H](CS)C(=O)NCC(=O)O)C(=O)O` [Glutathione, glutathione], the “Specific Activity + BstA” value ([1]; pH 7) was 3.9 ± 0.1 nmol/min/mg and the “Specific Activity − BstA” value ([1]; pH 7) was 4.4 ± 0.4 nmol/min/mg.
In the case of `CC(=O)N[C@@H](CS)C(=O)N[C@H]1[C@@H](OC2[C@H](O)[C@H](O)C(O)[C@H](O)[C@H]2O)O[C@H](CO)[C@@H](O)[C@@H]1O` (some centres unmarked) [Mycothiol, mycothiol], the “Specific Activity + BstA” value [1, 9] is reported as 3.3 ± 0.1 nmol/min/mg and the “Specific Activity − BstA” value [1, 10] is reported as 3.0 ± 0.1 nmol/min/mg.
In the case of `C/C=C/C/C=C/CCC(=O)[C@H]1O[C@H]1C(N)=O` [cerulenin], the “non-enzymatic rate of adduct formation with BSH” value ([6]; 500 μM cerulenin, 500 μM BSH, −BstA) is reported as 170 nmol/min/mg, the “adduct formation rate with BSH, +BstA” value ([2]; 500 μM cerulenin, 500 μM BSH, 220 nM BstA) is reported as 300 nmol/min/mg and the “BstA catalyzed reaction rate” value ([2]; cerulenin with BSH, net enzymatic rate) is reported as 130 nmol/min/mg. For the same compound, the “BstA dependence of reaction with BSH” value [2] was “weak substrate”.
With `O=C(Nc1nnc(-c2ccc(F)cc2)o1)c1ccc(Br)s1` [compound 3, 5-bromo-N-[5-(4-fluorophenyl)-1,3,4-oxadiazol-2-yl]thiophene-2-carboxamide] the Ki [7] was ~3 µM and the “inhibition of BstA in concentration dependent inhibitor studies” value ([7]; 5 μM inhibitor) was “effective inhibitor”.
With `C=C(CC)C(=O)c1ccc(OCC(=O)O)c(Cl)c1Cl` [etacrynic acid] the “BstA dependence of reaction with BSH” value [2] was “BstA-independent”.
In the case of `OO` [hydrogen peroxide], the “increase of bstA expression” value [8] is given as 3 fold, the “upregulation of brxB ortholog” value [8] is given as 6 fold and the “upregulation of glxA ortholog” value [8] is given as 2 fold.
In the case of `OCl` [hypochlorous acid], the “increase of bstA expression” value [8] is given as 2 fold, the “upregulation of brxB ortholog” value [8] is given as 2 fold and the “upregulation of glxA ortholog” value [8] is given as 3 fold.
In the case of `Cc1c(C)n2c(CCl)c(C)c(=O)n2c1=O` [mBCl, monochlorobimane], the “Km below the Km of CDNB” value ([5]; mBCl vs CDNB) is reported as “over 10 fold” and the kcat [5] is reported as 0.30 ± 0.02 s⁻¹.
For `CO[C@H]1/C=C/O[C@@]2(C)Oc3c(C)c(O)c4c(c3C2=O)C(=O)C=C(NC(=O)/C(C)=C\C=C\[C@H](C)[C@H](O)[C@@H](C)[C@@H](O)[C@@H](C)[C@H](OC(C)=O)[C@@H]1C)C4=O` [rifamycin S], the “rate of direct reaction with BSH” value ([6]; 50 μM each, pH 7.0 and pH 6.0, BstA-independent) was > 35 µM/min and the “BstA dependence of reaction with BSH” value [2] was “BstA-independent”.
With `C[S+]([O-])CCCCN=C=S` (centres unmarked) [sulforaphane] the “BstA dependence of reaction with BSH” value [2] was “BstA-independent”.

Reference: publication PMC4802972 (Biochimica et biophysica acta, 2014)
